Results reported in publication PMC9014391 (Heliyon, 2022).

Experiments:
[1] = system: SW-620^G12V; experiment: SRB assay; assay type: cell-based; conditions: Homo sapiens, 48 h
How it was run: (§1)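 Sulforhodamine B assay. Cells were plated at 5000–10,000/well according to doubling time, then after 24 h exposed to a 7-point, 2-fold dilution series for 48 h at 37 °C, with paclitaxel as positive control. Cells were TCA-fixed 1 h at 4 °C and stained with 0.4% SRB, with unbound dye removed by 1% acetic acid. Bound dye was dissolved in 10 mM Tris pH 10.4 and read at 540 nm. IC50 was obtained by curve fitting; quadruplicates.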

[2] = system: ABCC1; experiment: qRT-PCR after chemotherapy treatment; assay type: cell-based, Human; conditions: HCT-116^G13D- and SW-620^G12V–CSCs, 48 h; printed '∼4 and 2-fold' for 'ABCB1 and ABCC1'
[3] = system: HCT-116^G13D; experiment: SRB assay; assay type: cell-based; conditions: Homo sapiens, 48 h
How it was run: as §1

[4] = system: HCT-116^G13D-CSCs derived colonospheres; experiment: 3D colonospheres chemotherapy treatment; assay type: cell-based, Human; conditions: 5-FU 14.7 μM, even with prolonged exposure
How it was run: (§2)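 Colonospheres grown from single-cell suspensions at low density in serum-free DMEM/F12 with FGF (10 ng/mL), EGF (20 ng/mL) and B27. Medium was refreshed every 3–4 days, and spheres were passaged by syringe dissociation. After ten days of growth, parental- or CSC-derived colonospheres were exposed to 5-FU (14.7/78 μM) and/or test compound (1.7/2.2 μM). Response was judged by metabolically active cells and sphere dissociation, with phase-contrast imaging.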

[5] = system: advanced CRC; conditions: background statement, ref not given; cited from earlier work
[6] = assay type: in vivo, Balb/c mice
How it was run: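 Male or unspecified Balb/c mice (20–22 g), fasted overnight, four groups of five. Single oral doses were given in 0.5% DMSO/10% Solutol/water at 10 mL/kg: test compound 20 mg/kg and 5-FU 40 mg/kg, alone or combined. Retro-orbital blood was taken at 0–10 h into EDTA by sparse sampling, two samples per group. Plasma (50 μL) was protein-precipitated with methanol, centrifuged, and the organic layer analysed.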

[7] = system: ABCB1; experiment: qRT-PCR after chemotherapy treatment; assay type: cell-based, Human; conditions: HCT-116^G13D- and SW-620^G12V–CSCs, 48 h; printed '∼4 and 2-fold' for 'ABCB1 and ABCC1'
[8] = system: ALDH1A1, ALDH1A3 and ALDH3A1; experiment: qRT-PCR after chemotherapy treatment; assay type: cell-based, Human; conditions: HCT-116^G13D and SW-620^G12V, 48 h
How it was run: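 Parental monolayers and 10-day colonospheres were treated 48 h with 5-FU (14.7/78 μM), test compound (1.7/2.2 μM) or both, with 0.2% DMSO (final) as control. RNA was extracted with Tri-reagent and DNase-treated, then reverse-transcribed. SYBR green qPCR ran 95 °C 2 min, then 40 cycles of 95 °C 5 s/60 °C 5 s, with a final 72 °C 5 min. Expression was normalised to GAPDH.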

[9] = system: HCT-116^G13D parental derived colonospheres; experiment: 3D colonospheres chemotherapy treatment; assay type: cell-based, Human; conditions: 5-FU 14.7 μM, PMBA 1.7 μM, after ten days of growth
How it was run: as §2

[10] = system: SW-620^G12V-CSC derived colonospheres; experiment: 3D colonospheres chemotherapy treatment; assay type: cell-based, Human; conditions: 5-FU 78 μM, even with prolonged exposure
How it was run: as §2

[11] = Balb/c, mouse, plasma, po, 40 mg

IC50 [1]: 78.3 µM
IC50 [3]: 14.8 µM
Vd ([6]; 5-FU alone, oral 40 mg): 56.32 L/kg
AUC(0-inf) [6, 11]: 1140 ng·h/mL
AUC(0-t) [6, 11]: 1110 ng·h/mL
Cmax [6, 11]: 2450 ng/mL
half-life [6, 11]: 1.1 h
SMILES: O=c1[nH]cc(F)c(=O)[nH]1 [5-FU, 5-Fluorouracil]
ABCC1 expression, fold down regulated [2]: did not alter the expression
response of colonospheres to treatment [4]: resistant
curative accountability [5]: 10–15%
ABCB1 expression, fold down regulated [7]: did not alter the expression
ALDH1A1, ALDH1A3 and ALDH3A1 expression [8]: did not alter the expression
response of colonospheres to treatment [9]: sensitive
response of colonospheres to treatment [10]: resistant
